Source: ChEMBL document CHEMBL2424632, “Substituted 2-hydroxy-N-(arylalkyl)benzamides induce apoptosis in cancer cell lines” (Eur J Med Chem, 2013)
One block for each compound: values may come before it. The source made the active and inactive calls. The rule behind the calls is not given here.

Legend:
HCT-116 = assay: Cytotoxicity against human HCT116 cells after 72 hrs by calcein-AM assay; assay type: functional, cell-based; details: HCT-116, 72 h
HeLa = assay: Cytotoxicity against human HeLa cells after 72 hrs by calcein-AM assay; assay type: functional, cell-based
G-361 [1] = assay: Cytotoxicity against human G361 cells after 72 hrs by calcein-AM assay; assay type: functional, cell-based; details: G-361, 72 h
MCF7 = assay: Cytotoxicity against human MCF7 cells after 72 hrs by calcein-AM assay; assay type: functional, cell-based; details: MCF7, 72 h
K562 = assay: Cytotoxicity against human K562 cells after 72 hrs by calcein-AM assay; assay type: functional, cell-based; details: K562, 72 h
G-361 [2] = assay: Induction of apoptosis in human G361 cells assessed as caspase-3/7 activation at 2 uM after 24 hrs by fluorescence assay relative to control; assay type: functional
Outline: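 G361 cells seeded at 20,000 per well overnight, then exposed 24 h to compound at 2 µM final. 3x caspase-3/7 buffer (HEPES pH 7.4, NaCl, KCl, MgCl2, EGTA, NP-40, CHAPS, sucrose, DTT, PMSF) with Ac-DEVD-AMC substrate added; incubated 37 °C, fluorescence read after 4 h at 346/442 nm; activity expressed relative to untreated cells.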

HOS = assay: Cytotoxicity against human HOS cells after 72 hrs by calcein-AM assay; assay type: functional, cell-based
G-361 [3] = assay: Induction of apoptosis in human G361 cells; assay type: functional, cell-based
G-361 [4] = assay: Induction of autophagy in human G361 cells assessed as fragmentation of LC3 at 0.2 to 6 uM after 24 hrs by immunoblotting analysis; assay type: functional, cell-based
Outline: (§1)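 Asynchronous G361 cells exposed 24 h; lysates made by harvesting in Laemmli sample buffer, resolved by SDS-PAGE, electroblotted to nitrocellulose, blocked, probed overnight with specific primary antibodies, then peroxidase-conjugated secondary antibodies; actin served as loading control.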

G-361 [5] = assay: Downregulation of MDM2 protein expression in human G361 cells at 0.2 to 6 uM after 24 hrs by immunoblotting analysis; assay type: functional, cell-based; outline: as §1
G-361 [6] = assay: Downregulation of p53 protein expression in human G361 cells at 0.2 to 6 uM after 24 hrs by immunoblotting analysis; assay type: functional, cell-based; outline: as §1
G-361 [7] = assay: Induction of apoptosis in human G361 cells assessed as increase in p53 mRNA level; assay type: functional, cell-based
G-361 [8] = assay: Induction of apoptosis in human G361 cells assessed as increase in p53 protein level at 0.2 to 6 uM after 24 hrs by immunoblotting analysis; assay type: functional, cell-based; outline: as §1
G-361 [9] = assay: Induction of apoptosis in human G361 cells assessed as decrease in BCL-XL protein expression after 24 hrs by immunoblotting analysis; assay type: functional, cell-based; outline: as §1
G-361 [10] = assay: Induction of apoptosis in human G361 cells assessed as increase in BCL-2 protein expression at 0.2 to 6 uM after 24 hrs by immunoblotting analysis; assay type: functional, cell-based; outline: as §1
G-361 [11] = assay: Induction of apoptosis in human G361 cells assessed as decrease in caspase-7 zymogene at 0.2 to 6 uM after 24 hrs by immunoblotting analysis; assay type: functional, cell-based; outline: as §1
G-361 [12] = assay: Induction of apoptosis in human G361 cells assessed as PARP-1 cleavage at 0.2 to 6 uM after 24 hrs by immunoblotting analysis; assay type: functional, cell-based; outline: as §1
G-361 [13] = assay: Induction of apoptosis in human G361 cells assessed as decrease in caspase-3 zymogene at 0.2 to 6 uM after 24 hrs by immunoblotting analysis; assay type: functional, cell-based; outline: as §1
G-361 [14] = assay: Induction of apoptosis in human G361 cells assessed as caspase-9 cleavage at 0.2 to 6 uM after 24 hrs by immunoblotting analysis; assay type: functional, cell-based; outline: as §1
[15] = biological target: RAC-alpha serine/threonine-protein kinase (Homo sapiens) (UniProt P31749); assay: Inhibition of AKT phosphorylation at Ser473 in human G361 cells at 0.22 to 6 uM after 24 hrs by immunoblotting analysis; assay type: cell-based; details: G-361; outline: as §1
Sequence of RAC-alpha serine/threonine-protein kinase (Homo sapiens) (P31749 whole entry): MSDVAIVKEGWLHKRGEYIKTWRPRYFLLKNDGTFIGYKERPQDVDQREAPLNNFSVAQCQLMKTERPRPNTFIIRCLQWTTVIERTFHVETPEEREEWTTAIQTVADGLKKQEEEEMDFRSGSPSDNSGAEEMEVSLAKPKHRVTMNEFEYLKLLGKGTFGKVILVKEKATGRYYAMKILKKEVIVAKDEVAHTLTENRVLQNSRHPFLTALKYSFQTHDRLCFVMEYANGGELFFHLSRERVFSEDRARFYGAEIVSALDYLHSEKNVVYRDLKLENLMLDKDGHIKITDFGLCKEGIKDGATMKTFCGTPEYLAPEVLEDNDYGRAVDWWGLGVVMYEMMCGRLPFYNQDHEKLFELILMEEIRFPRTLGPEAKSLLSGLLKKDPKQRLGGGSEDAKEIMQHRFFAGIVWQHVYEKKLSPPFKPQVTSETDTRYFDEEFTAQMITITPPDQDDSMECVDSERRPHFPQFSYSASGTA

[16] = biological target: Mitogen-activated protein kinase; ERK1/ERK2 (Homo sapiens) (UniProt P27361+P28482); assay: Inhibition of ERK1/2 phosphorylation at Thr202/Tyr204 in human G361 cells at 0.22 to 6 uM after 24 hrs by immunoblotting analysis; assay type: cell-based; details: G-361; outline: as §1
Sequence of Mitogen-activated protein kinase; ERK1/ERK2 (Homo sapiens) (P27361 whole entry, looked up): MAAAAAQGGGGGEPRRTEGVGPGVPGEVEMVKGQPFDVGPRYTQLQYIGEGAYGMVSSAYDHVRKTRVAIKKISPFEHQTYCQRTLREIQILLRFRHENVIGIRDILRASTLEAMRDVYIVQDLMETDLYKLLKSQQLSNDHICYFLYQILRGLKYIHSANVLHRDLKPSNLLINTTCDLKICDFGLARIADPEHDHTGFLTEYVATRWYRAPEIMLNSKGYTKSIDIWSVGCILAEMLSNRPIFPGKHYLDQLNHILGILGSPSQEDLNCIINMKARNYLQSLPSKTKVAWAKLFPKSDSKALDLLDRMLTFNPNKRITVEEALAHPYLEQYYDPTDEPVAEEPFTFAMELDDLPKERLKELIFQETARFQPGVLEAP
Sequence of Mitogen-activated protein kinase; ERK1/ERK2 (Homo sapiens) (P28482 whole entry, looked up): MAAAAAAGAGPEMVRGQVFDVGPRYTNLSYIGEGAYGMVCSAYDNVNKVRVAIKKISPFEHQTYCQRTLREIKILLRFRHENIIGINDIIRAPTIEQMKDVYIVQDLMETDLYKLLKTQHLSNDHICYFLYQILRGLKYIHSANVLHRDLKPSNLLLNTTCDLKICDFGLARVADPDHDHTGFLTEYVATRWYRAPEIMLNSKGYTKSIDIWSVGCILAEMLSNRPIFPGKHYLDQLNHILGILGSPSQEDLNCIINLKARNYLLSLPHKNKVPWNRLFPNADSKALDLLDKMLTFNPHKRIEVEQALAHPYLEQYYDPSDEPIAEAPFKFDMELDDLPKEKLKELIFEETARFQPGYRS

G-361 [17] = assay: Upregulation of p27KIP1 protein expression in human G361 cells at 2 to 6 uM after 24 hrs by immunoblotting analysis; assay type: functional, cell-based; outline: as §1
G-361 [18] = assay: Upregulation of p27KIP1 protein expression in human G361 cells at 670 nM after 24 hrs by immunoblotting analysis; assay type: functional, cell-based; outline: as §1
G-361 [19] = assay: Effect on cyclin E protein expression in human G361 cells at 0.22 to 6 uM after 24 hrs by immunoblotting analysis; assay type: functional, cell-based; outline: as §1
G-361 [20] = assay: Effect on CDK2 protein expression in human G361 cells at 0.22 to 6 uM after 24 hrs by immunoblotting analysis; assay type: functional, cell-based; outline: as §1
G-361 [21] = assay: Effect on CDK1 protein expression in human G361 cells at 0.22 to 6 uM after 24 hrs by immunoblotting analysis; assay type: functional, cell-based; outline: as §1
G-361 [22] = assay: Downregulation of cyclin B protein expression in human G361 cells at 0.22 to 6 uM after 24 hrs by immunoblotting analysis; assay type: functional, cell-based; outline: as §1
G-361 [23] = assay: Downregulation of cyclin A protein expression in human G361 cells at 0.22 to 6 uM after 24 hrs by immunoblotting analysis; assay type: functional, cell-based; outline: as §1
G-361 [24] = assay: Downregulation of CDK4 protein expression in human G361 cells at 0.22 to 6 uM after 24 hrs by immunoblotting analysis; assay type: functional, cell-based; outline: as §1
G-361 [25] = assay: Cell cycle arrest in human G361 cells assessed as increase in sub-G1 phase population at 1 to 4 uM after 24 hrs by propidium iodide staining-based flow cytometric analysis in presence of BrdU; assay type: functional
Outline: (§2)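 Asynchronously growing cells treated 24 h; cultures pulse-labelled with 10 µM BrdU for 30 min at 37 °C before harvest, washed in PBS, fixed in 70% ethanol, denatured in 2 M HCl, neutralized, stained with fluorescein anti-BrdU antibody then propidium iodide; flow cytometry with 488 nm laser; sub-G1 and BrdU-positive S-phase fractions scored.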

G-361 [26] = assay: Cell cycle arrest in human G361 cells assessed as decrease in S phase population at 0.25 to 4 uM after 24 hrs by propidium iodide staining-based flow cytometric analysis in presence of BrdU; assay type: functional; outline: as §2

SMILES: CC(C)[C@H](NC(=O)c1cc(Cl)ccc1O)C(=O)Nc1ccc(C(F)(F)F)cc1
IC50 (HCT-116): 5.9 µM | IC50 (HeLa): 5.4 µM | IC50 (G-361 [1]): 6.6 µM | IC50 (MCF7): 7.3 µM | IC50 (K562): 4.5 µM | Activity (G-361 [2]): Active | IC50 (HOS): 7 µM

SMILES: C[C@H](NC(=O)c1cc(Cl)ccc1O)C(=O)Nc1ccc(C(F)(F)F)cc1
IC50 (MCF7): > 12.5 µM | IC50 (K562): > 12.5 µM

SMILES: O=C(N[C@@H](Cc1ccccc1)C(=O)Nc1cccc(Cl)c1)c1cc(Cl)ccc1O
IC50 (MCF7): > 10 µM | IC50 (K562): > 10 µM

SMILES: O=C(CNC(=O)c1cc(Cl)ccc1O)Nc1ccc(Cl)c(Cl)c1
IC50 (MCF7): > 20 µM | IC50 (K562): > 20 µM

SMILES: O=C(N[C@@H](CC1CCCCC1)C(=O)Nc1ccc(Br)cc1)c1cc(Cl)ccc1O
IC50 (HCT-116): 2 µM | IC50 (HeLa): 1.3 µM | IC50 (G-361 [1]): 1.3 µM | IC50 (MCF7): 1.9 µM | IC50 (K562): 3 µM | fold change (FC) (G-361 [2]): >10 | IC50 (HOS): 3.3 µM

SMILES: O=C(N[C@H](Cc1ccccc1)C(=O)Nc1ccc(Cl)c(Cl)c1)c1cc(Cl)ccc1O
IC50 (MCF7): > 10 µM | IC50 (K562): > 10 µM

SMILES: CC(C)[C@H](NC(=O)c1ccc(Cl)cc1O)C(=O)Nc1ccc(Cl)c(Cl)c1
IC50 (MCF7): > 10 µM | IC50 (K562): > 10 µM

SMILES: O=C(N[C@@H](Cc1ccccc1)C(=O)Nc1ccc(Cl)c(Cl)c1)c1ccc(Cl)cc1O
IC50 (MCF7): 7.3 µM | IC50 (K562): > 10 µM

SMILES: C[C@H](NC(=O)c1ccc(Cl)cc1O)C(=O)Nc1ccc(Cl)cc1
IC50 (MCF7): > 10 µM | IC50 (K562): > 10 µM

SMILES: CC(C)[C@H](NC(=O)c1ccc(Cl)cc1O)C(=O)Nc1ccc(Br)cc1
IC50 (MCF7): > 10 µM | IC50 (K562): > 10 µM

inhibition [15]: Active | inhibition [16]: Active
SMILES: O=C(N[C@H](Cc1ccccc1)C(=O)Nc1ccc(Cl)cc1)c1cc(Cl)ccc1O
IC50 (HCT-116): 1.7 µM | IC50 (HeLa): 1.1 µM | IC50 (G-361 [1]): 1.3 µM | IC50 (MCF7): 3.5 µM | IC50 (K562): 2.5 µM | Activity (G-361 [3]): Dose-dependent effect | Activity (G-361 [4]): Active | Activity (G-361 [5]): Active | Activity (G-361 [6]): Active | Activity (G-361 [7]): inactive | Activity (G-361 [8]): inactive | Activity (G-361 [9]): Dose-dependent effect | Activity (G-361 [10]): Active | Activity (G-361 [11]): Active | Activity (G-361 [12]): Active | Activity (G-361 [13]): Active | Activity (G-361 [14]): Active | fold change (FC) (G-361 [2]): >10 | Activity (G-361 [17]): inactive | Activity (G-361 [18]): Active | Activity (G-361 [19]): Active | Activity (G-361 [20]): Active | Activity (G-361 [21]): Active | Activity (G-361 [22]): Active | Activity (G-361 [23]): Active | Activity (G-361 [24]): Active | Activity (G-361 [25]): Active | Activity (G-361 [26]): Active | IC50 (HOS): 2.5 µM

SMILES: COc1ccc(NC(=O)[C@@H](NC(=O)c2cc(Cl)ccc2O)C(C)C)cc1
IC50 (MCF7): > 10 µM | IC50 (K562): > 10 µM

SMILES: CC(C)(C)[C@H](NC(=O)c1cc(Cl)ccc1O)C(=O)Nc1cccc(C(F)(F)F)c1
IC50 (HCT-116): 5.4 µM | IC50 (HeLa): 6.5 µM | IC50 (G-361 [1]): 8.3 µM | IC50 (MCF7): 8.8 µM | IC50 (K562): 5.9 µM | Activity (G-361 [2]): Active | IC50 (HOS): 7.8 µM

SMILES: CC(C)[C@H](NC(=O)c1cc(Cl)ccc1O)C(=O)Nc1ccccc1
IC50 (MCF7): > 10 µM | IC50 (K562): > 10 µM

SMILES: O=C(N[C@@H](Cc1ccccc1)C(=O)Nc1ccc(Cl)c(Cl)c1)c1cc(Cl)ccc1O
IC50 (MCF7): > 10 µM | IC50 (K562): > 10 µM

SMILES: CC(C)[C@H](NC(=O)c1cc(Cl)ccc1O)C(=O)Nc1cccc(Cl)c1
IC50 (MCF7): > 10 µM | IC50 (K562): > 10 µM

SMILES: O=C(N[C@@H](Cc1ccccc1)C(=O)Nc1ccc(Cl)cc1)c1cc(Cl)ccc1O
IC50 (MCF7): 7.9 µM | IC50 (K562): > 10 µM
